Results reported in ChEMBL document CHEMBL1955763, “Antimicrobial activity of sulfonamides containing 5-chloro-2-hydroxybenzaldehyde and 5-chloro-2-hydroxybenzoic acid scaffold” (Eur J Med Chem, 2012).
Converted amounts (≈) assume the structure as drawn.

Experiments:
Trichosporon asahii = assay: Antifungal activity against Trichosporon asahii 1188 after 24 hrs by broth microdilution method; type: functional; details: Trichosporon asahii, 1188, 24 h
How it was run: (§1)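 Microdilution broth per CLSI M27-A3 (yeasts) or M38-A2 (moulds) in RPMI 1640 with glutamine, buffered to pH 7.0 with 0.165 mol MOPS. Compounds were in DMSO. Final inoculum was 5 × 10³ ± 0.2 CFU/mL. Other conditions matched the antibacterial assay, with MIC as IC₉₀ read visually and at 540 nm. Determined twice, in duplicate.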

Aspergillus fumigatus = assay: Antifungal activity against Aspergillus fumigatus 231 after 24 hrs by broth microdilution method; type: functional; details: Aspergillus fumigatus, 231, 24 h; how it was run: as §1
Lichtheimia corymbifera = assay: Antifungal activity against Absidia corymbifera 272 after 24 hrs by broth microdilution method; type: functional; details: Lichtheimia corymbifera, 272, 24 h; how it was run: as §1
[1] = test system: Trichophyton mentagrophytes; assay: Antifungal activity against Trichophyton mentagrophytes 445 after 24 hrs by broth microdilution method; type: functional; details: Trichophyton mentagrophytes, 445, 24 h
[2] = Selectivity ratio of IC50 for human HepG2 cell sto MIC100 for Mycobacterium kansasii 6509/96; type: functional
[3] = Selectivity ratio of IC50 for human HepG2 cell sto MIC90 for Staphylococcus aureus CCM 4516/08; type: functional
[4] = test system: Mycobacterium tuberculosis; assay: Antimycobacterial activity against Mycobacterium tuberculosis H37Rv 331/88 after 14 days; type: functional; details: H37Rv 331/88, 336 h
[5] = Selectivity ratio of IC50 for human HepG2 cell sto MIC100 for Mycobacterium kansasii 235/80; type: functional
HepG2 = assay: Cytotoxicity against human HepG2 cells after 24 hrs by MTS assay; type: cell-based; details: HepG2, 24 h
How it was run: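 Hep G2 human liver cells (passage 3–4), 10 000 per well, in MEM with 1% glutamine, 10% fetal serum and 1% non-essential amino acids. Compounds were added from DMSO at eight increasing concentrations in quadruplicate. Exposure was 24 h at 37 °C in 5% CO₂, then MTS reagent for 1.5 h. Formazan was read at 490 nm and IC₅₀ derived as 50% of control viability.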

[6] = test system: Mycobacterium tuberculosis; assay: Antimycobacterial activity against Mycobacterium tuberculosis H37Rv 331/88 after 21 days; type: functional; details: H37Rv 331/88, 504 h
How it was run: (§2)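 Micromethod in Sula semisynthetic medium, with compounds added as DMSO solutions over a two-fold series from 1000 down to 1. Inoculum for M. avium 330/88 was a 10⁻⁵ dilution. Plates were incubated at 37 °C and MIC was read after 14 and 21 days.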

Mycobacterium avium [7] = assay: Antimycobacterial activity against isoniazid-, rifampicin-, ofloxacin-, ethambutol-resistant Mycobacterium avium 330/88 after 14 days; type: functional; details: 330/88, 336 h; how it was run: as §2
Mycobacterium avium [8] = assay: Antimycobacterial activity against isoniazid-, rifampicin-, ofloxacin-, ethambutol-resistant Mycobacterium avium 330/88 after 21 days; type: functional; details: 330/88, 504 h; how it was run: as §2
Mycobacterium kansasii [9] = assay: Antimycobacterial activity against Mycobacterium kansasii 235/80 after 7 days; type: functional; details: 235/80, 168 h
How it was run: (§3)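 Micromethod MIC in Sula semisynthetic medium, with compounds added as DMSO solutions at […]. Incubation at 37 °C. Inocula: M. kansasii 235/80 at dilution 10⁻⁴, clinical isolate 6509/96 at 10⁻⁵.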

Mycobacterium kansasii [10] = assay: Antimycobacterial activity against Mycobacterium kansasii 235/80 after 14 days; type: functional; details: 235/80, 336 h; how it was run: as §3
Mycobacterium kansasii [11] = assay: Antimycobacterial activity against Mycobacterium kansasii 235/80 after 21 days; type: functional; details: 235/80, 504 h; how it was run: as §3
Mycobacterium kansasii [12] = assay: Antimycobacterial activity against Mycobacterium kansasii 6509/96 after 7 days; type: functional; details: 6509/96, 168 h; how it was run: as §3
Mycobacterium kansasii [13] = assay: Antimycobacterial activity against Mycobacterium kansasii 6509/96 after 14 days; type: functional; details: 6509/96, 336 h; how it was run: as §3
Mycobacterium kansasii [14] = assay: Antimycobacterial activity against Mycobacterium kansasii 6509/96 after 21 days; type: functional; details: 6509/96, 504 h; how it was run: as §3
Staphylococcus aureus [15] = assay: Antibacterial activity against Staphylococcus aureus CCM 4516/08 after 24 hrs by broth microdilution method; type: functional; details: CCM 4516/08, 24 h
How it was run: (§4)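 Microdilution broth method modified from M07-A07, in Mueller-Hinton broth at pH 7.4 (±0.2). Compounds were dissolved in DMSO. Inoculum was made in sterile water to 0.5 McFarland (1.5 × 10⁸ CFU/mL). MIC was taken as IC₉₀, meaning ≥90% growth reduction versus the drug-free control. Growth was read visually and by absorbance at 540 nm.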

Staphylococcus aureus [16] = assay: Antibacterial activity against Staphylococcus aureus CCM 4516/08 after 48 hrs by broth microdilution method; type: functional; details: CCM 4516/08, 48 h
How it was run: (§5)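 Broth microdilution modified from standard M07-A07 in Mueller-Hinton broth at pH 7.4 (±0.2). Compounds were dissolved in DMSO. Inoculum in sterile water was adjusted to 0.5 McFarland (1.5 × 10⁸ CFU/mL). MIC was taken as IC₉₀, i.e. ≥90% growth reduction versus control, read visually and spectrophotometrically at 540 nm.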

Staphylococcus aureus [17] = assay: Antibacterial activity against methicillin-resistant Staphylococcus aureus H 5996/08 after 24 hrs by broth microdilution method; type: functional; details: H 5996/08, 24 h; how it was run: as §4
Staphylococcus aureus [18] = assay: Antibacterial activity against methicillin-resistant Staphylococcus aureus H 5996/08 after 48 hrs by broth microdilution method; type: functional; details: H 5996/08, 48 h; how it was run: as §4
[19] = test system: Staphylococcus epidermidis; assay: Antibacterial activity against methicillin-resistant Staphylococcus epidermidis H 6966/08 after 24 hrs by broth microdilution method; type: functional; details: H 6966/08, 24 h; how it was run: as §4
[20] = test system: Staphylococcus epidermidis; assay: Antibacterial activity against methicillin-resistant Staphylococcus epidermidis H 6966/08 after 48 hrs by broth microdilution method; type: functional; details: H 6966/08, 48 h; how it was run: as §4
Escherichia coli = assay: Antibacterial activity against Escherichia coli CCM 4517 after 24 hrs by broth microdilution method; type: functional; details: CCM 4517, 24 h; how it was run: as §5
Klebsiella pneumoniae [21] = assay: Antibacterial activity against Klebsiella pneumoniae D 11750/08 after 24 hrs by broth microdilution method; type: functional; details: D 11750/08, 24 h; how it was run: as §5
Klebsiella pneumoniae [22] = assay: Antibacterial activity against ESBL-positive Klebsiella pneumoniae J 14368/08 after 24 hrs by broth microdilution method; type: functional; details: J 14368/08, 24 h; how it was run: as §5
Pseudomonas aeruginosa = assay: Antibacterial activity against Pseudomonas aeruginosa CCM 1961 after 24 hrs by broth microdilution method; type: functional; details: CCM 1961, 24 h; how it was run: as §5
Candida albicans = assay: Antifungal activity against Candida albicans ATCC 44857 after 24 hrs by broth microdilution method; type: functional; details: ATCC 44857, 24 h; how it was run: as §1
Candida tropicalis = assay: Antifungal activity against Candida tropicalis 156 after 24 hrs by broth microdilution method; type: functional; details: Candida tropicalis, 156, 24 h; how it was run: as §1
Nakaseomyces glabratus = assay: Antifungal activity against Candida glabrata 20/I after 24 hrs by broth microdilution method; type: functional; how it was run: as §1
Pichia kudriavzevii = assay: Antifungal activity against Candida krusei E58 after 24 hrs by broth microdilution method; type: functional; details: E58, 24 h; how it was run: as §1

SMILES | MIC (Trichosporon asahii) | MIC (Aspergillus fumigatus) | MIC (Lichtheimia corymbifera) | MIC [1] | Ratio [2] | Ratio [3] | MIC [4] | Ratio [5] | IC50 (HepG2) | MIC [6] | MIC (Mycobacterium avium [7]) | MIC (Mycobacterium avium [8]) | MIC (Mycobacterium kansasii [9]) | MIC (Mycobacterium kansasii [10]) | MIC (Mycobacterium kansasii [11]) | MIC (Mycobacterium kansasii [12]) | MIC (Mycobacterium kansasii [13]) | MIC (Mycobacterium kansasii [14]) | MIC (Staphylococcus aureus [15]) | MIC (Staphylococcus aureus [16]) | other results
Cc1cc(NS(=O)(=O)c2ccc(/N=C/c3cc(Cl)ccc3O)cc2)no1 | > 125 µM | > 125 µM | > 125 µM | > 125 µM | 12.1 | 6.1 | 125 µM (≈ 49 µg/mL) | 12.1 | 193 µM | 250 µM (≈ 98 µg/mL) | 62.5 µM (≈ 24.5 µg/mL) | 125 µM (≈ 49 µg/mL) | 4 µM (≈ 1.57 µg/mL) | 8 µM (≈ 3.13 µg/mL) | 16 µM (≈ 6.27 µg/mL) | 4 µM (≈ 1.57 µg/mL) | 4 µM (≈ 1.57 µg/mL) | 8 µM (≈ 3.13 µg/mL) | 31.2 µM (≈ 12.2 µg/mL) | 31.2 µM (≈ 12.2 µg/mL) | MIC (Staphylococcus aureus [17]): 15.6 µM (≈ 6.12 µg/mL); MIC (Staphylococcus aureus [18]): 31.2 µM (≈ 12.2 µg/mL); MIC [19]: > 500 µM; MIC [20]: > 500 µM; MIC (Escherichia coli): 125 µM (≈ 49 µg/mL); MIC (Klebsiella pneumoniae [21]): 500 µM (≈ 196 µg/mL); MIC (Klebsiella pneumoniae [22]): 500 µM (≈ 196 µg/mL); MIC (Pseudomonas aeruginosa): ≥ 500 µM; MIC (Candida albicans): > 125 µM; MIC (Candida tropicalis): > 125 µM; MIC (Nakaseomyces glabratus): > 125 µM; MIC (Pichia kudriavzevii): > 125 µM
O=S(=O)(Nc1nccs1)c1ccc(/N=C/c2cc(Cl)ccc2O)cc1 | > 125 µM | > 125 µM | > 125 µM | > 125 µM | 78.2 | 10 | 32 µM (≈ 12.6 µg/mL) | 78.2 | 313 µM | 62.5 µM (≈ 24.6 µg/mL) | 62.5 µM (≈ 24.6 µg/mL) | 125 µM (≈ 49.2 µg/mL) | 2 µM (≈ 0.788 µg/mL) | 4 µM (≈ 1.58 µg/mL) | 4 µM (≈ 1.58 µg/mL) | 2 µM (≈ 0.788 µg/mL) | 2 µM (≈ 0.788 µg/mL) | 2 µM (≈ 0.788 µg/mL) | 31.2 µM (≈ 12.3 µg/mL) | 31.2 µM (≈ 12.3 µg/mL) | MIC (Staphylococcus aureus [17]): 31.2 µM (≈ 12.3 µg/mL); MIC (Staphylococcus aureus [18]): 31.2 µM (≈ 12.3 µg/mL); MIC [19]: > 500 µM; MIC [20]: > 500 µM; MIC (Escherichia coli): 500 µM (≈ 197 µg/mL); MIC (Klebsiella pneumoniae [21]): 500 µM (≈ 197 µg/mL); MIC (Klebsiella pneumoniae [22]): 500 µM (≈ 197 µg/mL); MIC (Pseudomonas aeruginosa): ≥ 500 µM; MIC (Candida albicans): > 125 µM; MIC (Candida tropicalis): > 125 µM; MIC (Nakaseomyces glabratus): > 125 µM; MIC (Pichia kudriavzevii): > 125 µM
